In ChEMBL document CHEMBL4130351, “Novel pyrazolopyrimidines: Synthesis, in vitro cytotoxic activity and mechanistic investigation” (Eur J Med Chem, 2017):
Blank lines part the entries; values can stand above or below the compound they belong to.

Experiments:
HepG2 [1] = assay: Cell cycle arrest in human HepG2 cells assessed as accumulation at G0/G1 phase at 0.4 uM after 24 hrs by propidium iodide staining-based flow cytometry (reference value: 73.11%); format: functional
HepG2 [2] = assay: Induction of apoptosis in human HepG2 cells assessed as viable cells at 0.4 uM after 24 hrs by Annexin V/propidium iodide double staining-based flow cytometry (reference value: 99.16 %); format: functional; settings: HepG2, 24 h, read-out: Activity
How it was run: (§1)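 MCF-7 exposed at 1.4 μM or HepG2 at 0.4 μM for 24 or 48 h. Cells were collected in PBS, fixed in ice-cold 70% ethanol, washed, then resuspended in PI staining solution containing 0.1 mg/mL RNase plus PE-Annexin V. Staining was 10 min in the dark at 37 °C, followed by FACSCalibur flow cytometry.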

[3] = target: Cyclin-dependent kinase 2 (Homo sapiens) (UniProt P24941); assay: Inhibition of CDK2 (unknown origin) at 0.1 uM by CDKN2A antibody-based spectrophotometry
How it was run: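 Sandwich enzyme immunoassay using a plate pre-coated with CDKN2A-specific antibody. Detection used a biotinylated anti-CDKN2A antibody, then avidin-HRP and substrate; the reaction was stopped and read at 450 nm. Compound levels tested were 0.004, 0.02, 0.1, 0.4 and 0.5 ug/mL, reported as % inhibition. IC50 was derived by Boltzmann sigmoidal nonlinear regression.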

[4] = target: Cyclin-dependent kinase 2 (Homo sapiens) (UniProt P24941); assay: Inhibition of CDK2 (unknown origin) at 0.4 uM by CDKN2A antibody-based spectrophotometry
HepG2 [5] = assay: Induction of apoptosis in human HepG2 cells assessed as late apoptotic cells at 0.4 uM after 24 hrs by Annexin V/propidium iodide double staining-based flow cytometry (reference value: 0.14 %); format: functional; how it was run: as §1
HepG2 [6] = assay: Induction of apoptosis in human HepG2 cells assessed as early apoptotic cells at 0.4 uM after 24 hrs by Annexin V/propidium iodide double staining-based flow cytometry (reference value: 0.61 %); format: functional; how it was run: as §1
HepG2 [7] = assay: Induction of apoptosis in human HepG2 cells assessed as necrotic cells at 0.4 uM after 48 hrs by Annexin V/propidium iodide double staining-based flow cytometry (reference value: 0.09 %); format: functional; how it was run: as §1
MCF7 [8] = assay: Cytotoxicity against human MCF7 cells assessed as reduction in cell viability after 72 hrs by MTT assay; format: functional, cell-based; settings: MCF7, 72 h
How it was run: (§2)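 MCF-7 and HepG2 cells in exponential growth were trypsinized and seeded at 1000–2000 cells/well, then incubated 24 h at 37 °C. Compound exposure was 72 h at 0.1, 10, 100 and 1000 μM. Cells took up 5% MTT for 2 h, and formazan was dissolved in acidified isopropanol for 30 min at room temperature. A570 was read, viability expressed as % of control, and IC50 obtained by curve fitting.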

HepG2 [9] = assay: Cell cycle arrest in human HepG2 cells assessed as accumulation at G2/M phase at 0.4 uM after 48 hrs by propidium iodide staining-based flow cytometry (reference value: 4.36%); format: functional
[10] = target: Cyclin-dependent kinase inhibitor 1B (Homo sapiens) (UniProt P46527); assay: Activation of human P27kip1 at 0.40 uM using TMB as substrate by ELISA (reference value: 0%)
Cyclin-dependent kinase inhibitor 1B (Homo sapiens), sequence (P46527 whole entry): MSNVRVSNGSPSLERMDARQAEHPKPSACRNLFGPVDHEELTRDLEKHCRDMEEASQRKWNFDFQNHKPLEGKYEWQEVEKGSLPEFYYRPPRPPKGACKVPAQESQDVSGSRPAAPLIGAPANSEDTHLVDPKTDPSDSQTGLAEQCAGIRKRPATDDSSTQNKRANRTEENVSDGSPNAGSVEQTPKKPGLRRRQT
How it was run: (§3)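 Sandwich ELISAs on treated cells for p21Cip1 and p27Kip1: antibody-coated wells, detecting antibody, then HRP conjugate, with incubation and washing between steps. TMB substrate, reaction stopped, absorbance read at 450 nm. Output is residual concentration in pg/mL, expressed as % activation over untreated control.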

[11] = target: Cyclin-dependent kinase 2 (Homo sapiens) (UniProt P24941); assay: Inhibition of CDK2 (unknown origin) at 0.5 uM by CDKN2A antibody-based spectrophotometry
[12] = target: Cyclin-dependent kinase 2 (Homo sapiens) (UniProt P24941); assay: Inhibition of CDK2 (unknown origin) at 0.02 uM by CDKN2A antibody-based spectrophotometry
HepG2 [13] = assay: Cell cycle arrest in human HepG2 cells assessed as accumulation at S phase at 0.4 uM after 24 hrs by propidium iodide staining-based flow cytometry (reference value: 21.69%); format: functional
HepG2 [14] = assay: Induction of apoptosis in human HepG2 cells assessed as late apoptotic cells at 0.4 uM after 48 hrs by Annexin V/propidium iodide double staining-based flow cytometry (reference value: 0.14 %); format: functional; how it was run: as §1
HepG2 [15] = assay: Induction of apoptosis in human HepG2 cells assessed as viable cells at 0.4 uM after 48 hrs by Annexin V/propidium iodide double staining-based flow cytometry (reference value: 99.16 %); format: functional; settings: HepG2, 48 h, read-out: Activity; how it was run: as §1
HepG2 [16] = assay: Cell cycle arrest in human HepG2 cells assessed as accumulation at G2/M phase at 0.4 uM after 24 hrs by propidium iodide staining-based flow cytometry (reference value: 4.36%); format: functional
HepG2 [17] = assay: Cell cycle arrest in human HepG2 cells assessed as accumulation at G0/G1 phase at 0.4 uM after 48 hrs by propidium iodide staining-based flow cytometry (reference value: 73.11%); format: functional
[18] = target: Cyclin-dependent kinase inhibitor 1 (Homo sapiens) (UniProt P38936); assay: Activation of human P21cip1 at 0.40 uM using TMB as substrate by ELISA (reference value: 0%); how it was run: as §3
Cyclin-dependent kinase inhibitor 1 (Homo sapiens), sequence (P38936 whole entry): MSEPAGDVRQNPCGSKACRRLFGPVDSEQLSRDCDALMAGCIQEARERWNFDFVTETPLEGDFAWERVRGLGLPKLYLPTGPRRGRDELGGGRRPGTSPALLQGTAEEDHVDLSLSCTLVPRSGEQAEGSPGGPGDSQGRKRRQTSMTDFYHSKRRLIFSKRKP

HepG2 [19] = assay: Induction of apoptosis in human HepG2 cells at 0.4 uM after 24 hrs by Annexin V/propidium iodide double staining-based flow cytometry (reference value: 0.84%); format: functional; how it was run: as §1
HepG2 [20] = assay: Induction of apoptosis in human HepG2 cells assessed as necrotic cells at 0.4 uM after 24 hrs by Annexin V/propidium iodide double staining-based flow cytometry (reference value: 0.09 %); format: functional; how it was run: as §1
HepG2 [21] = assay: Induction of apoptosis in human HepG2 cells assessed as early apoptotic cells at 0.4 uM after 48 hrs by Annexin V/propidium iodide double staining-based flow cytometry (reference value: 0.61 %); format: functional; how it was run: as §1
[22] = target: Cyclin-dependent kinase 2 (Homo sapiens) (UniProt P24941); assay: Inhibition of CDK2 (unknown origin) at 0.004 uM by CDKN2A antibody-based spectrophotometry
HepG2 [23] = assay: Cytotoxicity against human HepG2 cells assessed as reduction in cell viability after 72 hrs by MTT assay; format: functional, cell-based; settings: HepG2, 72 h; how it was run: as §2
HepG2 [24] = assay: Induction of apoptosis in human HepG2 cells at 0.4 uM after 48 hrs by Annexin V/propidium iodide double staining-based flow cytometry (reference value: 0.84%); format: functional; how it was run: as §1
HepG2 [25] = assay: Cell cycle arrest in human HepG2 cells assessed as accumulation at S phase at 0.4 uM after 48 hrs by propidium iodide staining-based flow cytometry (reference value: 21.69%); format: functional
HepG2 [26] = assay: Induction of apoptosis in human HepG2 cells assessed as caspase-3 activation at 0.4 uM after 10 mins by ELISA relative to control; format: functional
How it was run: (§4)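 MCF-7 treated at 1.4 μM or HepG2 at 0.4 μM. Cells were trypsinized, rinsed in PBS, pelleted (105–106 cells) and resuspended in 1 mL PBS. Lysis was by three freeze/thaw cycles, followed by a 1500×g spin for 10 min at 2–8 °C. Active caspase-3 (cleaved at Asp175/Ser176) in the lysate was quantified by sandwich ELISA with an anti-rabbit HRP step, read at 450 nm, in pg/mL against control.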

MCF7 [27] = assay: Induction of apoptosis in human MCF7 cells assessed as late apoptotic cells at 1.4 uM after 48 hrs by Annexin V/propidium iodide double staining-based flow cytometry (reference value: 0.18 %); format: functional; how it was run: as §1
MCF7 [28] = assay: Induction of apoptosis in human MCF7 cells assessed as caspase-3 activation at 1.4 uM after 10 mins by ELISA relative to control; format: functional; how it was run: as §4
MCF7 [29] = assay: Cell cycle arrest in human MCF7 cells assessed as accumulation at S phase at 1.4 uM after 48 hrs by propidium iodide staining-based flow cytometry (reference value: 22.45%); format: functional
MCF7 [30] = assay: Induction of apoptosis in human MCF7 cells assessed as viable cells at 1.4 uM after 24 hrs by Annexin V/propidium iodide double staining-based flow cytometry (reference value: 99.38 %); format: functional; settings: MCF7, 24 h, read-out: Activity; how it was run: as §1
MCF7 [31] = assay: Induction of apoptosis in human MCF7 cells at 1.4 uM after 48 hrs by Annexin V/propidium iodide double staining-based flow cytometry (reference value: 0.62%); format: functional; how it was run: as §1
MCF7 [32] = assay: Induction of apoptosis in human MCF7 cells assessed as necrotic cells at 1.4 uM after 48 hrs by Annexin V/propidium iodide double staining-based flow cytometry (reference value: 0.05 %); format: functional; how it was run: as §1
MCF7 [33] = assay: Induction of apoptosis in human MCF7 cells assessed as early apoptotic cells at 1.4 uM after 24 hrs by Annexin V/propidium iodide double staining-based flow cytometry (reference value: 0.39 %); format: functional; how it was run: as §1
MCF7 [34] = assay: Cell cycle arrest in human MCF7 cells assessed as accumulation at G2/M phase at 1.4 uM after 24 hrs by propidium iodide staining-based flow cytometry (reference value: 5.23%); format: functional
MCF7 [35] = assay: Induction of apoptosis in human MCF7 cells assessed as early apoptotic cells at 1.4 uM after 48 hrs by Annexin V/propidium iodide double staining-based flow cytometry (reference value: 0.39 %); format: functional; how it was run: as §1
MCF7 [36] = assay: Induction of apoptosis in human MCF7 cells at 1.4 uM after 24 hrs by Annexin V/propidium iodide double staining-based flow cytometry (reference value: 0.62%); format: functional; how it was run: as §1
MCF7 [37] = assay: Cell cycle arrest in human MCF7 cells assessed as accumulation at G2/M phase at 1.4 uM after 48 hrs by propidium iodide staining-based flow cytometry (reference value: 5.23%); format: functional
MCF7 [38] = assay: Cell cycle arrest in human MCF7 cells assessed as accumulation at G0/G1 phase at 1.4 uM after 24 hrs by propidium iodide staining-based flow cytometry (reference value: 71.70%); format: functional
MCF7 [39] = assay: Induction of apoptosis in human MCF7 cells assessed as late apoptotic cells at 1.4 uM after 24 hrs by Annexin V/propidium iodide double staining-based flow cytometry (reference value: 0.18 %); format: functional; how it was run: as §1
MCF7 [40] = assay: Cell cycle arrest in human MCF7 cells assessed as accumulation at S phase at 1.4 uM after 24 hrs by propidium iodide staining-based flow cytometry (reference value: 22.45%); format: functional
MCF7 [41] = assay: Induction of apoptosis in human MCF7 cells assessed as viable cells at 1.4 uM after 48 hrs by Annexin V/propidium iodide double staining-based flow cytometry (reference value: 99.38 %); format: functional; settings: MCF7, 48 h, read-out: Activity; how it was run: as §1
MCF7 [42] = assay: Cell cycle arrest in human MCF7 cells assessed as accumulation at G0/G1 phase at 1.4 uM after 48 hrs by propidium iodide staining-based flow cytometry (reference value: 71.70%); format: functional
MCF7 [43] = assay: Induction of apoptosis in human MCF7 cells assessed as necrotic cells at 1.4 uM after 24 hrs by Annexin V/propidium iodide double staining-based flow cytometry (reference value: 0.05 %); format: functional; how it was run: as §1

inhibition [3]: 53.1%
inhibition [4]: 68.8%
Activity [10]: 8.5%
inhibition [11]: 81.8%
inhibition [12]: 39%
Activity [18]: 10.1%
inhibition [22]: 12.6%
SMILES: N=c1[nH]c(=O)[nH]c2c1cnn2-c1ccc(S(N)(=O)=O)cc1
Activity (HepG2 [1]): 36.55%
viability at 0.4 µM (HepG2 [2]): 86.3%
Activity (HepG2 [5]): 4.79%
Activity (HepG2 [6]): 7.64%
Activity (HepG2 [7]): 1.03%
IC50 (MCF7 [8]): > 100 µM
Activity (HepG2 [9]): 48.91%
Activity (HepG2 [13]): 25.66%
Activity (HepG2 [14]): 5.92%
viability at 0.4 µM (HepG2 [15]): 83.3%
Activity (HepG2 [16]): 23.78%
Activity (HepG2 [17]): 9.62%
Activity (HepG2 [19]): 13.92%
Activity (HepG2 [20]): 1.29%
Activity (HepG2 [21]): 9.76%
IC50 (HepG2 [23]): 0.4 µM
Activity (HepG2 [24]): 16.71%
Activity (HepG2 [25]): 24.67%
fold change (FC) (HepG2 [26]): 36

SMILES: NS(=O)(=O)c1ccc(-n2ncc3c(=O)[nH]c(-c4ccc(F)cc4)nc32)cc1
IC50 (MCF7 [8]): 38 µM
IC50 (HepG2 [23]): 2.66 µM

SMILES: COc1ccc(-c2nc3c(cnn3-c3ccc(S(N)(=O)=O)cc3)c(=O)[nH]2)cc1
Activity (MCF7 [27]): 3.64%
fold change (FC) (MCF7 [28]): 32
Activity (MCF7 [29]): 16.09%
viability at 1.4 µM (MCF7 [30]): 72.6%
IC50 (MCF7 [8]): 1.4 µM
Activity (MCF7 [31]): 11.61%
Activity (MCF7 [32]): 1.48%
Activity (MCF7 [33]): 4.39%
Activity (MCF7 [34]): 0%
Activity (MCF7 [35]): 6.49%
Activity (MCF7 [36]): 7.38%
Activity (MCF7 [37]): 0%
Activity (MCF7 [38]): 64.7%
Activity (MCF7 [39]): 2.58%
Activity (MCF7 [40]): 27.92%
viability at 1.4 µM (MCF7 [41]): 88.4%
IC50 (HepG2 [23]): > 100 µM
Activity (MCF7 [42]): 72.3%
Activity (MCF7 [43]): 0.41%

SMILES: NC(=O)c1cnn(-c2ccc(S(N)(=O)=O)cc2)c1N
IC50 (MCF7 [8]): > 100 µM
IC50 (HepG2 [23]): > 100 µM

SMILES: NS(=O)(=O)c1ccc(-n2ncc3c(=O)[nH]c(-c4ccccc4)nc32)cc1
IC50 (MCF7 [8]): > 100 µM
IC50 (HepG2 [23]): 77.6 µM
